Test system: Fibroblast
Assay: Multiplex assay against human fibroblast
Type: toxicity, cell-based
In short: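 Imaging took place on a CQ1 microscope at 37°C and 5% CO2 once compound had been added to live cells stained at seeding with Hoechst33342, BioTracker Green Microtubule Cytoskeleton Dye, MitoTracker Red and Annexin V Alexa Fluor 680. CellPathfinder machine-learning gating classed cells as Hoechst high-intensity objects or normal cells, classed normal cells as having healthy, pyknosed or fragmented nuclei, and classed pyknosed cells as mitotic or apoptotic. Tubulin, mitochondrial-mass and membrane-permeability phenotypes are per cents of the healthy-nucleus cells.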

[1] = 12 h, 1 µM, compound concentration 1 uM, replicate 1
[2] = 12 h, 1 µM, compound concentration 1 uM, replicate 2
[3] = 12 h, 10 µM, compound concentration 10 uM, replicate 1
[4] = 12 h, 10 µM, compound concentration 10 uM, replicate 2
[5] = 24 h, 1 µM, compound concentration 1 uM, replicate 1
[6] = 24 h, 1 µM, compound concentration 1 uM, replicate 2
[7] = 24 h, 10 µM, compound concentration 10 uM, replicate 1
[8] = 24 h, 10 µM, compound concentration 10 uM, replicate 2
[9] = 48 h, 1 µM, compound concentration 1 uM, replicate 1
[10] = 48 h, 1 µM, compound concentration 1 uM, replicate 2
[11] = 48 h, 10 µM, compound concentration 10 uM, replicate 1
[12] = 48 h, 10 µM, compound concentration 10 uM, replicate 2

Cl.NC[C@@H]1O[C@H](C23CC4CC(CC(C4)C2)C3)Cc2c1ccc(O)c2O
Population Apoptotic (%) [1]: 60% | Population Fragmented Nuclei (%) [1]: 28% | Population Healthy Nuclei (%) [1]: 51% | Population Hoechst High Intensity Objects (%) [1]: 12% | Population Membrane Permeable-Phenotype (%) [1]: 16% | Population Mitochondria Different-Phenotype (%) [1]: 1% | Population Mitotic Cells (%) [1]: 40% | Population Normal (%) [1]: 87% | Population Pyknosed Nuclei (%) [1]: 20% | Population Tubulin-Different-Phenotype (%) [1]: 24% | Total Cell Count [1]: 171 | Population Apoptotic (%) [2]: 0% | Population Fragmented Nuclei (%) [2]: 6% | Population Healthy Nuclei (%) [2]: 91% | Population Hoechst High Intensity Objects (%) [2]: 3% | Population Membrane Permeable-Phenotype (%) [2]: 2% | Population Mitochondria Different-Phenotype (%) [2]: 9% | Population Mitotic Cells (%) [2]: 100% | Population Normal (%) [2]: 96% | Population Pyknosed Nuclei (%) [2]: 2% | Population Tubulin-Different-Phenotype (%) [2]: 10% | Total Cell Count [2]: 95 | Population Apoptotic (%) [3]: 44% | Population Fragmented Nuclei (%) [3]: 29% | Population Healthy Nuclei (%) [3]: 42% | Population Hoechst High Intensity Objects (%) [3]: 15% | Population Membrane Permeable-Phenotype (%) [3]: 8% | Population Mitochondria Different-Phenotype (%) [3]: 9% | Population Mitotic Cells (%) [3]: 55% | Population Normal (%) [3]: 84% | Population Pyknosed Nuclei (%) [3]: 28% | Population Tubulin-Different-Phenotype (%) [3]: 46% | Total Cell Count [3]: 205 | Population Apoptotic (%) [4]: 52% | Population Fragmented Nuclei (%) [4]: 39% | Population Healthy Nuclei (%) [4]: 32% | Population Hoechst High Intensity Objects (%) [4]: 10% | Population Membrane Permeable-Phenotype (%) [4]: 9% | Population Mitochondria Different-Phenotype (%) [4]: 22% | Population Mitotic Cells (%) [4]: 47% | Population Normal (%) [4]: 89% | Population Pyknosed Nuclei (%) [4]: 27% | Population Tubulin-Different-Phenotype (%) [4]: 27% | Total Cell Count [4]: 76 | Population Apoptotic (%) [5]: 50% | Population Fragmented Nuclei (%) [5]: 32% | Population Healthy Nuclei (%) [5]: 55% | Population Hoechst High Intensity Objects (%) [5]: 14% | Population Membrane Permeable-Phenotype (%) [5]: 14% | Population Mitochondria Different-Phenotype (%) [5]: 0% | Population Mitotic Cells (%) [5]: 50% | Population Normal (%) [5]: 85% | Population Pyknosed Nuclei (%) [5]: 12% | Population Tubulin-Different-Phenotype (%) [5]: 26% | Total Cell Count [5]: 213 | Population Apoptotic (%) [6]: 42% | Population Fragmented Nuclei (%) [6]: 8% | Population Healthy Nuclei (%) [6]: 85% | Population Hoechst High Intensity Objects (%) [6]: 2% | Population Membrane Permeable-Phenotype (%) [6]: 5% | Population Mitochondria Different-Phenotype (%) [6]: 10% | Population Mitotic Cells (%) [6]: 57% | Population Normal (%) [6]: 97% | Population Pyknosed Nuclei (%) [6]: 6% | Population Tubulin-Different-Phenotype (%) [6]: 12% | Total Cell Count [6]: 114 | Population Apoptotic (%) [7]: 58% | Population Fragmented Nuclei (%) [7]: 17% | Population Healthy Nuclei (%) [7]: 52% | Population Hoechst High Intensity Objects (%) [7]: 29% | Population Membrane Permeable-Phenotype (%) [7]: 5% | Population Mitochondria Different-Phenotype (%) [7]: 16% | Population Mitotic Cells (%) [7]: 41% | Population Normal (%) [7]: 70% | Population Pyknosed Nuclei (%) [7]: 30% | Population Tubulin-Different-Phenotype (%) [7]: 50% | Total Cell Count [7]: 181 | Population Apoptotic (%) [8]: 92% | Population Fragmented Nuclei (%) [8]: 50% | Population Healthy Nuclei (%) [8]: 29% | Population Hoechst High Intensity Objects (%) [8]: 18% | Population Membrane Permeable-Phenotype (%) [8]: 26% | Population Mitochondria Different-Phenotype (%) [8]: 26% | Population Mitotic Cells (%) [8]: 7% | Population Normal (%) [8]: 81% | Population Pyknosed Nuclei (%) [8]: 20% | Population Tubulin-Different-Phenotype (%) [8]: 26% | Total Cell Count [8]: 80 | Population Apoptotic (%) [9]: 87% | Population Fragmented Nuclei (%) [9]: 36% | Population Healthy Nuclei (%) [9]: 59% | Population Hoechst High Intensity Objects (%) [9]: 11% | Population Membrane Permeable-Phenotype (%) [9]: 10% | Population Mitotic Cells (%) [9]: 12% | Population Normal (%) [9]: 88% | Population Pyknosed Nuclei (%) [9]: 4% | Population Tubulin-Different-Phenotype (%) [9]: 13% | Total Cell Count [9]: 212 | Population Apoptotic (%) [10]: 100% | Population Fragmented Nuclei (%) [10]: 21% | Population Healthy Nuclei (%) [10]: 77% | Population Hoechst High Intensity Objects (%) [10]: 10% | Population Membrane Permeable-Phenotype (%) [10]: 16% | Population Mitochondria Different-Phenotype (%) [10]: 0% | Population Mitotic Cells (%) [10]: 0% | Population Normal (%) [10]: 89% | Population Pyknosed Nuclei (%) [10]: 0% | Population Tubulin-Different-Phenotype (%) [10]: 21% | Total Cell Count [10]: 114 | Population Apoptotic (%) [11]: 66% | Population Fragmented Nuclei (%) [11]: 32% | Population Healthy Nuclei (%) [11]: 43% | Population Hoechst High Intensity Objects (%) [11]: 24% | Population Membrane Permeable-Phenotype (%) [11]: 50% | Population Mitochondria Different-Phenotype (%) [11]: 5% | Population Mitotic Cells (%) [11]: 33% | Population Normal (%) [11]: 75% | Population Pyknosed Nuclei (%) [11]: 23% | Population Tubulin-Different-Phenotype (%) [11]: 46% | Total Cell Count [11]: 169 | Population Apoptotic (%) [12]: 100% | Population Fragmented Nuclei (%) [12]: 50% | Population Healthy Nuclei (%) [12]: 48% | Population Hoechst High Intensity Objects (%) [12]: 17% | Population Membrane Permeable-Phenotype (%) [12]: 14% | Population Mitochondria Different-Phenotype (%) [12]: 1% | Population Mitotic Cells (%) [12]: 0% | Population Normal (%) [12]: 82% | Population Pyknosed Nuclei (%) [12]: 1% | Population Tubulin-Different-Phenotype (%) [12]: 43% | Total Cell Count [12]: 236
